# Key:
# Type in all cases: functional
# Trypanosoma brucei [1] = experiment: Compound is evaluated for trypanocidal activity against Trypanosoma brucei, by exposing the parasites directly to compound prior to injection to mice at 10 E-6 M concentration in dark conditions
# Outline: (§1)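 T. brucei EATRO 110 was separated from blood on DEAE-cellulose and washed in Tris-saline-glucose (TSG). Parasites at 5×10^6/mL in TSG were gently rotated 10 min with drug at the final concentration, kept dark under a red safelight until injection. Swiss mice, five per group, received 5×10^5 parasites ip in 0.1 mL. Read-out was mean days survival ±SD over 30 days, against untreated-parasite controls.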
# Trypanosoma brucei [2] = experiment: Compound is evaluated for trypanocidal activity against Trypanosoma brucei, by exposing the parasites directly to compound prior to injection to mice at 10 E-6 M concentration in presence of light
# Outline: (§2)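 DEAE-purified T. brucei EATRO 110 at 5×10^6/mL in TSG was mixed with drug at the final concentration by gentle rotation for 10 min. Samples were light-activated for 10 min under a 30W fluorescent lamp 4 cm above. 5×10^5 treated parasites in 0.1 mL were injected ip into Swiss mice, five per group. Survival was scored daily for 30 days and reported as mean days ±SD, with untreated controls.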
# Trypanosoma brucei [3] = experiment: Compound is evaluated for trypanocidal activity against Trypanosoma brucei, by exposing the parasites directly to compound prior to injection to mice at 10 E-4 M concentration in dark conditions; outline: as §1
# Trypanosoma brucei [4] = experiment: Compound is evaluated for trypanocidal activity against Trypanosoma brucei, by exposing the parasites directly to compound prior to injection to mice at 10 E-4 M concentration in presence of light; outline: as §2
# Trypanosoma brucei [5] = experiment: Compound is evaluated for trypanocidal activity against Trypanosoma brucei, by exposing the parasites directly to compound prior to injection to mice at 10 E-5 M concentration (pre) in dark conditions
# Outline: (§3)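 Drug was preirradiated 1 h with visible light, then added at the final concentration to T. brucei EATRO 110 (5×10^6/mL in TSG) and rotated 10 min. The parasites were then kept dark with a red safelight. Swiss mice, five per group, were injected ip with 0.1 mL holding 5×10^5 parasites. Mean days survival ±SD was scored over 30 days against untreated-parasite controls.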
# Trypanosoma brucei [6] = experiment: Compound is evaluated for trypanocidal activity against Trypanosoma brucei, by exposing the parasites directly to compound prior to injection to mice at 10 E-5 M concentration (pre) in presence of light
# Outline: (§4)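 Compound was irradiated 1 h before contact with T. brucei EATRO 110 (5×10^6/mL in TSG, final drug concentration). After 10 min gentle rotation, the mixture was irradiated again for 10 min under a 30W fluorescent lamp at 4 cm. 5×10^5 parasites in 0.1 mL were given ip to five Swiss mice per group. Read-out was mean days survival ±SD over 30 days, with untreated controls.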
# Trypanosoma brucei [7] = experiment: Compound is evaluated for trypanocidal activity against Trypanosoma brucei, by exposing the parasites directly to compound prior to injection to mice at 10 E-5 M concentration in dark conditions; outline: as §1
# Trypanosoma brucei [8] = experiment: Compound is evaluated for trypanocidal activity against Trypanosoma brucei, by exposing the parasites directly to compound prior to injection to mice at 10 E-5 M concentration in presence of light; outline: as §2
# Trypanosoma brucei [9] = experiment: Trypanocidal activity against Trypanosoma brucei, exposure of parasites to compound prior to injection into mice at 10 e-5 M concentration in dark conditions; outline: as §1
# Trypanosoma brucei [10] = experiment: Trypanocidal activity against Trypanosoma brucei, exposure of parasites to compound prior to injection into mice at 10 e-6 M concentration in dark conditions; outline: as §1
# Trypanosoma brucei [11] = experiment: Compound is evaluated for trypanocidal activity against Trypanosoma brucei, by exposing the parasites directly to compound prior to injection to mice at 10 e-7 M concentration in dark; outline: as §1
# Trypanosoma brucei [12] = experiment: Compound is evaluated for trypanocidal activity against Trypanosoma brucei, by exposing the parasites directly to compound prior to injection to mice at 10 E-5 M concentration in presence of lightin; outline: as §2
# Trypanosoma brucei [13] = experiment: Compound is evaluated for trypanocidal activity against Trypanosoma brucei, by exposing the parasites directly to compound prior to injection to mice at 10 E-6 M concentration (pre) in dark conditions; outline: as §3
# Trypanosoma brucei [14] = experiment: Compound is evaluated for trypanocidal activity against Trypanosoma brucei, by exposing the parasites directly to compound prior to injection to mice at 10 E-6 M concentration (pre) in presence of light.; outline: as §4
# Trypanosoma brucei [15] = experiment: Compound is evaluated for trypanocidal activity against Trypanosoma brucei, by exposing the parasites directly to compound prior to injection to mice at 10 E-7 M concentration in dark conditions; outline: as §1
# Trypanosoma brucei [16] = experiment: Compound is evaluated for trypanocidal activity against Trypanosoma brucei, by exposing the parasites directly to compound prior to injection to mice at 10 E-7 M concentration in presence of light; outline: as §2
SMILES,Activity (Trypanosoma brucei [1]),Activity (Trypanosoma brucei [2]),Activity (Trypanosoma brucei [3]),Activity (Trypanosoma brucei [4]),Activity (Trypanosoma brucei [5]),Activity (Trypanosoma brucei [6]),Activity (Trypanosoma brucei [7]),Activity (Trypanosoma brucei [8]),Activity (Trypanosoma brucei [9]),Activity (Trypanosoma brucei [10]),Activity (Trypanosoma brucei [11]),Activity (Trypanosoma brucei [12]),Activity (Trypanosoma brucei [13]),Activity (Trypanosoma brucei [14]),Activity (Trypanosoma brucei [15]),Activity (Trypanosoma brucei [16])
Nc1ccc2cc3ccccc3nc2c1,4.9,5.7,6.9,30,6.7,30,6.6,30,–,–,–,–,–,–,–,–
N=C(N)c1ccc(/N=N/Nc2ccc(C(=N)N)cc2)cc1 [DIMINAZENE],–,–,–,–,–,–,–,–,19.2,10.8,5,–,–,–,–,–
Nc1ccc2cc3ccc(N)cc3nc2c1 [PROFLAVINE],5.5,30,30,30,–,–,12,–,–,–,–,30,7.2,20.6,6.3,8.1
